Data from ChEMBL document CHEMBL1152649, “Synthesis, cytotoxicity and human telomerase inhibition activities of a series of 1,2-heteroannelated anthraquinones and anthra[1,2-d]imidazole-6,11-dione homologues” (2009).
Calls of active or inactive are those of the source. The rule behind the calls is not given here.

Key:
SNB-75 = assay: Antiproliferative activity against human SNB75 cells assessed as cell growth at 10 uM; type: functional; details: read-out: Activity
In short: (§1)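 NCI 60 cell line panel, single dose (10^-5 M), run per the Developmental Therapeutics Program protocol (one dose mean graph). Each result is the growth percentage of treated cells relative to untreated control cells.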

HL-60(TB) = assay: Antiproliferative activity against human HL-60(TB) cells assessed as cell growth at 10 uM; type: functional; details: read-out: Activity
In short: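 NCI Developmental Therapeutics Program 60-cell-line one-dose screen at 10^-5 M. Readout is growth percentage of treated cells relative to untreated control cells.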

OVCAR-8 = assay: Antiproliferative activity against human OVCAR8 cells assessed as cell growth at 10 uM; type: functional; details: read-out: Activity
In short: (§2)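 NCI 60 cell line panel, single-dose screen (10^-5 M) run by the developmental therapeutics program protocol. Results are given as growth percent of treated cells relative to untreated control cells for each line.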

SR = assay: Antiproliferative activity against human SR cells assessed as cell growth at 10 uM; type: functional; details: read-out: Activity; in short: as §1
[1] = Cytotoxicity against human H1299 cells at 100 uM after 48 hrs by MTT assay; type: functional; details: NCI-H1299, 48 h
In short: (§3)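 H1299 non-small cell lung cancer cells were grown in RPMI 1640 with 10% FBS, penicillin and streptomycin at 37 °C under 5% CO2. About 2 × 10³ cells per well were seeded and left 24 h. Compounds were dissolved fresh in DMSO, diluted into complete medium and applied for 48 h. MTT was then added for 4 h at 37 °C, followed by lysis buffer (20% SDS, 50% DMF) for 16 h, and absorbance was read at 550 nm.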

HT-29 = assay: Antiproliferative activity against human HT-29 cells assessed as cell growth at 10 uM; type: functional; details: read-out: Activity; in short: as §2
OVCAR-5 = assay: Antiproliferative activity against human OVCAR5 cells assessed as cell growth at 10 uM; type: functional; details: read-out: Activity; in short: as §2
SK-OV-3 = assay: Antiproliferative activity against human SKOV3 cells assessed as cell growth at 10 uM; type: functional; details: read-out: Activity; in short: as §2
SW-620 = assay: Antiproliferative activity against human SW620 cells assessed as cell growth at 10 uM; type: functional; details: read-out: Activity; in short: as §1
UACC-62 = assay: Antiproliferative activity against human UACC62 cells assessed as cell growth at 10 uM; type: functional; details: read-out: Activity; in short: as §1
UO-31 = assay: Antiproliferative activity against human UO31 cells assessed as cell growth at 10 uM; type: functional; details: read-out: Activity; in short: as §1
SK-MEL-2 = assay: Antiproliferative activity against human SK-MEL-2 cells assessed as cell growth at 10 uM; type: functional; details: read-out: Activity; in short: as §2
SN12C = assay: Antiproliferative activity against human SN12C cells assessed as cell growth at 10 uM; type: functional; details: read-out: Activity; in short: as §2
SK-MEL-5 = assay: Antiproliferative activity against human SK-MEL-5 cells assessed as cell growth at 10 uM; type: functional; details: read-out: Activity; in short: as §2
HCT-116 = assay: Antiproliferative activity against human HCT116 cells assessed as cell growth at 10 uM; type: functional; details: read-out: Activity; in short: as §2
K562 = assay: Antiproliferative activity against human K562 cells assessed as cell growth at 10 uM; type: functional; details: read-out: Activity; in short: as §2
NCI/ADR-RES = assay: Antiproliferative activity against human NCI/ADR-RES cells assessed as cell growth at 10 uM; type: functional; details: read-out: Activity; in short: as §2
[2] = Cytotoxicity against human H1299 cells at 10 uM after 48 hrs by MTT assay; type: functional; details: NCI-H1299, 48 h; in short: as §3
MCF7 = assay: Antiproliferative activity against human MCF7 cells assessed as cell growth at 10 uM; type: functional; details: read-out: Activity; in short: as §2
NCI-H226 = assay: Antiproliferative activity against human NCI-H226 cells assessed as cell growth at 10 uM; type: functional; details: read-out: Activity; in short: as §2
T47D = assay: Antiproliferative activity against human T47D cells assessed as cell growth at 10 uM; type: functional; details: read-out: Activity; in short: as §1
SF-539 = assay: Antiproliferative activity against human SF539 cells assessed as cell growth at 10 uM; type: functional; details: read-out: Activity; in short: as §2
ACHN = assay: Antiproliferative activity against human ACHN cells assessed as cell growth at 10 uM; type: functional; details: read-out: Activity; in short: as §2
HOP-92 = assay: Antiproliferative activity against human HOP92 cells assessed as cell growth at 10 uM; type: functional; details: read-out: Activity; in short: as §2
COLO 205 = assay: Antiproliferative activity against human COLO205 cells assessed as cell growth at 10 uM; type: functional; details: read-out: Activity; in short: as §2
HCC 2998 = assay: Antiproliferative activity against human HCC2998 cells assessed as cell growth at 10 uM; type: functional; details: read-out: Activity; in short: as §2
NCI-H23 = assay: Antiproliferative activity against human NCI-H23 cells assessed as cell growth at 10 uM; type: functional; details: read-out: Activity; in short: as §2
[3] = Antiproliferative activity against human RPMI8266 cells assessed as cell growth at 10 uM; type: functional; details: read-out: Activity; in short: as §2
[4] = molecular target: Telomerase reverse transcriptase (Homo sapiens) (UniProt O14746); assay: Inhibition of TERT in human H1299 cells assessed as residual transcriptional activity at 1 uM after 24 hrs by SEAP reporter gene assay; values are per cent of control
Sequence of Telomerase reverse transcriptase (Homo sapiens) (O14746 whole entry): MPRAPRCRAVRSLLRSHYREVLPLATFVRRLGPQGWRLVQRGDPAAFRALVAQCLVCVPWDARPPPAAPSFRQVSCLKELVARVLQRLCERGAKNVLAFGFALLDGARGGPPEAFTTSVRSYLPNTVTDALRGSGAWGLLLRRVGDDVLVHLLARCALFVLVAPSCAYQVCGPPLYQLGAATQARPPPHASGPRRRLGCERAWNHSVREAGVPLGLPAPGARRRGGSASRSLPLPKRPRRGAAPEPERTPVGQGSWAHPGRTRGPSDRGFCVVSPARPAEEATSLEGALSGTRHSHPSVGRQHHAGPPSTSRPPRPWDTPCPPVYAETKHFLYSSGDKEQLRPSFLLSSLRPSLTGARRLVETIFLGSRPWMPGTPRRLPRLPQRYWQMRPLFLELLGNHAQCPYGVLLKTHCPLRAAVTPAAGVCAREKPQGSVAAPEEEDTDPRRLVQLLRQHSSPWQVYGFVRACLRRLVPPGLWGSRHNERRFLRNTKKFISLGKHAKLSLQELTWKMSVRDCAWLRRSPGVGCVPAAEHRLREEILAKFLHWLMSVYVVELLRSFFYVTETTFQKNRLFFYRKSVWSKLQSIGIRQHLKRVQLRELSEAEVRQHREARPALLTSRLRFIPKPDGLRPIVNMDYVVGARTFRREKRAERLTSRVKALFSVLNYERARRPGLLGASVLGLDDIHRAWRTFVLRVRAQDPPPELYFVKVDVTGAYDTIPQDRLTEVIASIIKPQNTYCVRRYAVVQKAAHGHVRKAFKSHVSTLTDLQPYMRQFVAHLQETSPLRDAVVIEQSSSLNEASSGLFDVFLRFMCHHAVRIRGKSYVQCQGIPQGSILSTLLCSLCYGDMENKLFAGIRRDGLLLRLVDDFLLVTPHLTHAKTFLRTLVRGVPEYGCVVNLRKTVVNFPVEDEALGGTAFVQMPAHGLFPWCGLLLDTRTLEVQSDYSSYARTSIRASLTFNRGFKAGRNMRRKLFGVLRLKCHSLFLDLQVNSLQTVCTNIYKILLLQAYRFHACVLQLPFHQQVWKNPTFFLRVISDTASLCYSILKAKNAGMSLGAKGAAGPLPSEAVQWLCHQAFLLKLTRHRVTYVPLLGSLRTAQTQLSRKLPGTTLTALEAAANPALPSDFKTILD

EKVX = assay: Antiproliferative activity against human EKVX cells assessed as cell growth at 10 uM; type: functional; details: read-out: Activity; in short: as §2
[5] = molecular target: Telomerase reverse transcriptase (Homo sapiens) (UniProt O14746); assay: Inhibition of TERT in human H1299 cells assessed as residual transcriptional activity at 10 uM after 24 hrs by SEAP reporter gene assay; values are per cent of control
MOLT-4 = assay: Antiproliferative activity against human MOLT4 cells assessed as cell growth at 10 uM; type: functional; details: read-out: Activity; in short: as §2
SF-268 = assay: Antiproliferative activity against human SF268 cells assessed as cell growth at 10 uM; type: functional; details: read-out: Activity; in short: as §2
CAKI-1 = assay: Antiproliferative activity against human Caki1 cells assessed as cell growth at 10 uM; type: functional; details: read-out: Activity; in short: as §2
DU-145 = assay: Antiproliferative activity against human DU145 cells assessed as cell growth at 10 uM; type: functional; details: read-out: Activity; in short: as §2
MDA-MB-435 = assay: Antiproliferative activity against human MDA-MB-435 cells assessed as cell growth at 10 uM; type: functional; details: read-out: Activity; in short: as §2
NCI-H460 = assay: Antiproliferative activity against human NCI-H460 cells assessed as cell growth at 10 uM; type: functional; details: read-out: Activity; in short: as §2
LOX IMVI = assay: Antiproliferative activity against human LOXIMVI cells assessed as cell growth at 10 uM; type: functional; details: read-out: Activity; in short: as §2
U-251 = assay: Antiproliferative activity against human U251 cells assessed as cell growth at 10 uM; type: functional; details: read-out: Activity; in short: as §1
NCI-H322M = assay: Antiproliferative activity against human NCI-H322M cells assessed as cell growth at 10 uM; type: functional; details: read-out: Activity; in short: as §2
SF-295 = assay: Antiproliferative activity against human SF295 cells assessed as cell growth at 10 uM; type: functional; details: read-out: Activity; in short: as §2
UACC-257 = assay: Antiproliferative activity against human UACC257 cells assessed as cell growth at 10 uM; type: functional; details: read-out: Activity; in short: as §1
MDA-MB-231 = assay: Antiproliferative activity against human MDA-MB-231 cells assessed as cell growth at 10 uM; type: functional; details: read-out: Activity; in short: as §2
[6] = molecular target: Telomerase reverse transcriptase (Homo sapiens) (UniProt O14746); assay: Inhibition of telomerase in human H1299 cells up to 100 uM by TRAP assay; type: cell-based
In short: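 PCR-based telomeric repeat amplification protocol (TRAP). The telomerase source was total lysate of H1299 lung cancer cells, with protein measured against BSA standards. Controls were extract without inhibitor and RNase A-treated extract.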

NCI-H522 = assay: Antiproliferative activity against human NCI-H522 cells assessed as cell growth at 10 uM; type: functional; details: read-out: Activity; in short: as §2

## CN(C)c1ccc(-c2nc3ccc4c(c3[nH]2)C(=O)c2ccccc2C4=O)cc1
SNB-75
  growth at 10 µM: 93.1%
HL-60(TB)
  growth at 10 µM: 89.7%
OVCAR-8
  growth at 10 µM: 111%
SR
  growth at 10 µM: 118%
[1]
  viability at 100 µM: 22%
HT-29
  growth at 10 µM: 105%
OVCAR-5
  growth at 10 µM: 117%
SK-OV-3
  growth at 10 µM: 202%
SW-620
  growth at 10 µM: 103%
UACC-62
  growth at 10 µM: 85.8%
UO-31
  growth at 10 µM: 75.5%
SK-MEL-2
  growth at 10 µM: 73.2%
SN12C
  growth at 10 µM: 94.5%
SK-MEL-5
  growth at 10 µM: 93.8%
HCT-116
  growth at 10 µM: 100%
K562
  growth at 10 µM: 96.1%
NCI/ADR-RES
  growth at 10 µM: 108%
[2]
  viability at 10 µM: 62%
MCF7
  growth at 10 µM: 67.4%
NCI-H226
  growth at 10 µM: 89.3%
T47D
  growth at 10 µM: 119%
SF-539
  growth at 10 µM: 111%
ACHN
  growth at 10 µM: 96.2%
HOP-92
  growth at 10 µM: 89.9%
COLO 205
  growth at 10 µM: 208%
HCC 2998
  growth at 10 µM: 109%
NCI-H23
  growth at 10 µM: 93.8%
[3]
  growth at 10 µM: 78.4%
[4]
  residual activity: 92%
EKVX
  growth at 10 µM: 91.9%
[5]
  residual activity: 73%
MOLT-4
  growth at 10 µM: 101%
SF-268
  growth at 10 µM: 95.4%
CAKI-1
  growth at 10 µM: 108%
DU-145
  growth at 10 µM: 99.9%
MDA-MB-435
  growth at 10 µM: 106%
NCI-H460
  growth at 10 µM: 101%
LOX IMVI
  growth at 10 µM: 90.5%
U-251
  growth at 10 µM: 102%
NCI-H322M
  growth at 10 µM: 94.8%
SF-295
  growth at 10 µM: 159%
UACC-257
  growth at 10 µM: 103%
MDA-MB-231
  growth at 10 µM: 94.4%
[6]
  inhibition: inactive
NCI-H522
  growth at 10 µM: 87.1%

## CCc1nc2ccc3c(c2[nH]1)C(=O)c1ccccc1C3=O
SNB-75
  growth at 10 µM: 55.1%
HL-60(TB)
  growth at 10 µM: 41.8%
OVCAR-8
  growth at 10 µM: 72.9%
SR
  growth at 10 µM: 52.5%
[1]
  viability at 100 µM: 37%
HT-29
  growth at 10 µM: 64.5%
OVCAR-5
  growth at 10 µM: 102%
SK-OV-3
  growth at 10 µM: 25.8%
SW-620
  growth at 10 µM: 73.1%
UACC-62
  growth at 10 µM: 51.4%
UO-31
  growth at 10 µM: 23.9%
SK-MEL-2
  growth at 10 µM: 40.1%
SN12C
  growth at 10 µM: 68.5%
SK-MEL-5
  growth at 10 µM: 60.8%
HCT-116
  growth at 10 µM: 47.6%
K562
  growth at 10 µM: 64.4%
NCI/ADR-RES
  growth at 10 µM: 74.4%
[2]
  viability at 10 µM: 82%
MCF7
  growth at 10 µM: 69.8%
NCI-H226
  growth at 10 µM: 75.9%
T47D
  growth at 10 µM: 63%
SF-539
  growth at 10 µM: 83.2%
ACHN
  growth at 10 µM: 25%
HOP-92
  growth at 10 µM: 41.4%
COLO 205
  growth at 10 µM: 69.7%
HCC 2998
  growth at 10 µM: 67.7%
NCI-H23
  growth at 10 µM: 71.4%
[3]
  growth at 10 µM: 56.2%
[4]
  residual activity: 70%
EKVX
  growth at 10 µM: 52.3%
[5]
  residual activity: 59%
MOLT-4
  growth at 10 µM: 64.2%
SF-268
  growth at 10 µM: 80.4%
DU-145
  growth at 10 µM: 61.6%
MDA-MB-435
  growth at 10 µM: 84.4%
NCI-H460
  growth at 10 µM: 59.8%
LOX IMVI
  growth at 10 µM: 40%
U-251
  growth at 10 µM: 60.1%
NCI-H322M
  growth at 10 µM: 31.4%
SF-295
  growth at 10 µM: 75.8%
UACC-257
  growth at 10 µM: 39.7%
MDA-MB-231
  growth at 10 µM: 78%
[6]
  inhibition: inactive
NCI-H522
  growth at 10 µM: 41.5%
